Source: ChEMBL document CHEMBL2407075, “Sulphonamido-quinoxalines: search for anticancer agent” (Eur J Med Chem, 2013)

Legend:
Assay type in all cases: functional
[1] = system: HOP-62; experiment: Growth inhibition of human HOP62 cells assessed as cell growth at 10^-4 M after 48 hrs by sulforhodamine B assay; conditions: HOP-62, 48 h, read-out: Activity
In short: (§1)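 Five-dose screen at NCI. Cells in RPMI 1640 with 5% FBS and 2 mM L-glutamine, seeded at 5000–40,000 cells/well and grown 24 h at 37 °C, 5% CO2 before dosing, with time-zero plates TCA-fixed. Drug diluted from DMSO stock to 0.01, 0.1, 1, 10 and 100 µM final, 48 h. Cells fixed with cold TCA (10% final), stained with 0.4% SRB and read at 515 nm. Percent growth from Tz, control and test absorbances; GI50, TGI and LC50 from dose-response curves.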

[2] = system: A549; experiment: Growth inhibition of human A549/ATCC cells assessed as cell growth at 10^-4 M after 48 hrs by sulforhodamine B assay; conditions: A549, 48 h, read-out: Activity
In short: (§2)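 Five-dose NCI-60 run (0.01, 0.1, 1, 10 and 100 µM, as 10-fold dilutions from a DMSO stock made at 400× the top final level). Cells were grown in RPMI 1640 with 5% FBS and 2 mM glutamine and plated for 24 h. They were then exposed for 48 h at 37 °C and 5% CO2. TCA fixation was followed by SRB staining with A515 read-out. Percent growth was taken relative to time-zero and control plates.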

[3] = system: BT-549; experiment: Growth inhibition of human BT549 cells assessed as cell growth at 10^-5 M after 48 hrs by sulforhodamine B assay; conditions: BT-549, 48 h, read-out: Activity; in short: as §2
[4] = system: MCF7; experiment: Growth inhibition of human MCF7 cells assessed as cell growth at 10^-5 M after 48 hrs by sulforhodamine B assay; conditions: MCF7, 48 h, read-out: Activity
[5] = system: SK-OV-3; experiment: Growth inhibition of human SKOV3 cells assessed as cell growth at 10^-5 M after 48 hrs by sulforhodamine B assay; conditions: SK-OV-3, 48 h, read-out: Activity
[6] = system: IGROV-1; experiment: Growth inhibition of human IGROV1 cells assessed as cell growth at 10^-5 M after 48 hrs by sulforhodamine B assay; conditions: IGROV-1, 48 h, read-out: Activity; in short: as §1
[7] = system: NCI-H226; experiment: Growth inhibition of human NCI-H226 cells assessed as cell growth at 10^-5 M after 48 hrs by sulforhodamine B assay; conditions: NCI-H226, 48 h, read-out: Activity
[8] = system: UACC-257; experiment: Growth inhibition of human UACC257 cells assessed as cell growth at 10^-6 M after 48 hrs by sulforhodamine B assay; conditions: UACC-257, 48 h, read-out: Activity
[9] = system: SNB-19; experiment: Growth inhibition of human SNB19 cells assessed as cell growth at 10^-6 M after 48 hrs by sulforhodamine B assay; conditions: SNB-19, 48 h, read-out: Activity
[10] = system: NCI-H522; experiment: Growth inhibition of human NCI-H522 cells assessed as cell growth at 10^-6 M after 48 hrs by sulforhodamine B assay; conditions: NCI-H522, 48 h, read-out: Activity
[11] = system: NCI-H460; experiment: Growth inhibition of human NCI-H460 cells assessed as cell growth at 10^-6 M after 48 hrs by sulforhodamine B assay; conditions: NCI-H460, 48 h, read-out: Activity
[12] = system: MOLT-4; experiment: Growth inhibition of human MOLT4 cells assessed as cell growth at 10^-6 M after 48 hrs by sulforhodamine B assay; conditions: MOLT-4, 48 h, read-out: Activity
[13] = system: HL-60(TB); experiment: Growth inhibition of human HL-60(TB) cells assessed as cell growth at 10^-6 M after 48 hrs by sulforhodamine B assay; conditions: HL-60, 48 h, read-out: Activity
In short: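 HL-60(TB) suspension cells were treated 48 h at 37 °C within the five-dose series (0.01–100 µM), fixed with 16% final TCA and SRB-stained, read at 515 nm. Percentage growth at each concentration = (Ti−Tz)/(C−Tz)×100, or (Ti−Tz)/Tz×100 when Ti<Tz, with time-zero (Tz) and untreated control (C) plates.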

[14] = system: TK-10; experiment: Growth inhibition of human TK10 cells assessed as cell growth at 10^-7 M after 48 hrs by sulforhodamine B assay; conditions: TK-10, 48 h, read-out: Activity
[15] = system: KM12; experiment: Growth inhibition of human KM12 cells assessed as cell growth at 10^-7 M after 48 hrs by sulforhodamine B assay; conditions: KM12, 48 h, read-out: Activity
[16] = system: NCI-H322M; experiment: Growth inhibition of human NCI-H322M cells assessed as cell growth at 10^-7 M after 48 hrs by sulforhodamine B assay; conditions: read-out: Activity
[17] = system: PC-3; experiment: Growth inhibition of human PC3 cells assessed as cell growth at 10^-8 M after 48 hrs by sulforhodamine B assay; conditions: PC-3, 48 h, read-out: Activity
[18] = system: TK-10; experiment: Growth inhibition of human TK10 cells assessed as cell growth at 10^-8 M after 48 hrs by sulforhodamine B assay; conditions: TK-10, 48 h, read-out: Activity
[19] = system: CAKI-1; experiment: Growth inhibition of human CAKI-1 cells assessed as cell growth at 10^-8 M after 48 hrs by sulforhodamine B assay; conditions: CAKI-1, 48 h, read-out: Activity; in short: as §2
[20] = system: A498; experiment: Growth inhibition of human A498 cells assessed as cell growth at 10^-8 M after 48 hrs by sulforhodamine B assay; conditions: A498, 48 h, read-out: Activity; in short: as §2
[21] = system: OVCAR-3; experiment: Growth inhibition of human OVCAR3 cells assessed as cell growth at 10^-8 M after 48 hrs by sulforhodamine B assay; conditions: OVCAR-3, 48 h, read-out: Activity
[22] = system: DU-145; experiment: Growth inhibition of human DU145 cells after 48 hrs by sulforhodamine B assay; conditions: DU-145, 48 h; for CC50: read-out: LC50 (the source's name)
In short: (§3)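 Adherent cells in RPMI 1640 with 5% FBS and 2 mM L-glutamine were plated at 5000–40,000 cells/well and grown 24 h. Five concentrations (0.01–100 µM, DMSO stock) were added for 48 h at 37 °C. Cells were fixed with cold TCA (10% final) and stained with SRB, read at 515 nm. GI50 came from log concentration–growth curves against time-zero and control plates.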

[23] = system: TK-10; experiment: Growth inhibition of human TK10 cells after 48 hrs by sulforhodamine B assay; conditions: TK-10, 48 h; for CC50: read-out: LC50 (the source's name); in short: as §3
[24] = system: SNB-19; experiment: Growth inhibition of human SNB19 cells after 48 hrs by sulforhodamine B assay; conditions: SNB-19, 48 h; for CC50: read-out: LC50 (the source's name); in short: as §3
[25] = system: RPMI-8226; experiment: Growth inhibition of human RPMI8226 cells after 48 hrs by sulforhodamine B assay; conditions: RPMI-8226, 48 h; for CC50: read-out: LC50 (the source's name)
In short: (§4)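 Leukemia suspension cells in RPMI 1640 with 5% FBS and 2 mM L-glutamine were plated at 5000–40,000 cells/well and grown 24 h. Five concentrations (0.01–100 µM) were given for 48 h at 37 °C. Settled cells were fixed with 80% TCA (16% final) and SRB-stained, read at 515 nm. GI50 came from dose–response curves against time-zero and control plates.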

[26] = system: SR; experiment: Growth inhibition of human SR cells after 48 hrs by sulforhodamine B assay; conditions: for CC50: read-out: LC50 (the source's name); in short: as §4

SMILES	growth at 100 µM [1] [%]	growth at 100 µM [2] [%]	growth at 10 µM [3] [%]	growth at 10 µM [4] [%]	growth at 10 µM [5] [%]	growth at 10 µM [6] [%]	growth at 10 µM [7] [%]	growth at 1 µM [8] [%]	growth at 1 µM [9] [%]	growth at 1 µM [10] [%]	growth at 1 µM [11] [%]	growth at 1 µM [12] [%]	growth at 1 µM [13] [%]	growth at 0.1 µM [14] [%]	growth at 0.1 µM [15] [%]	growth at 0.1 µM [16] [%]	growth at 0.01 µM [17] [%]	growth at 0.01 µM [18] [%]	growth at 0.01 µM [19] [%]	growth at 0.01 µM [20] [%]	also measured
O=S(=O)(Nc1ccc(Cl)cc1)c1ccc2nc(-c3ccccc3)c(-c3ccccc3)nc2c1	44	73	-20	-16	14	24	-29	84	89	88	94	86	89	99	94	98	90	90	87	75	growth at 0.01 µM [21]: 100%; TGI [22]: > 100 µM; CC50 [22]: > 100 µM; TGI [23]: > 100 µM; CC50 [23]: > 100 µM; TGI [24]: > 100 µM; CC50 [24]: > 100 µM; GI50 [25]: 1.43 µM; CC50 [25]: > 100 µM; CC50 [26]: > 100 µM
O=S(=O)(Nc1ccccn1)c1ccc2nc(-c3ccccc3)c(-c3ccccc3)nc2c1	39	51	-34	-22	11	30	-35	81	87	74	94	80	74	99	99	102	97	92	91	88	growth at 0.01 µM [21]: 92%; TGI [22]: > 100 µM; CC50 [22]: > 100 µM; TGI [23]: > 100 µM; CC50 [23]: > 100 µM; TGI [24]: > 100 µM; CC50 [24]: > 100 µM; GI50 [25]: 1.11 µM; CC50 [25]: > 100 µM; GI50 [26]: 1.4 µM; CC50 [26]: > 100 µM
